We go through 24 molecules from ChEMBL document CHEMBL3763017, “Synthesis and evaluation of dual antiplatelet activity of bispidine derivatives of N-substituted pyroglutamic acids” (Eur J Med Chem, 2016).

Data set [1] can be described thus: Antiplatelet activity in human platelet rich plasma assessed as inhibition of U46619-induced platelet aggregation at 30 uM preincubated for 5 mins followed by U46619 stimulation by turbidimetry. In kind it is functional. In a few lines:
(§1)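 Human PRP (1×10^8 platelets/ml) from healthy-donor blood spun at 1000 rpm for 10 min. Pre-treated 5 min with compound or 0.4% DMSO vehicle, then agonist added at 37 °C. Light-transmission aggregometry run at least 5–10 min; % aggregation calculated. Single-point screens at 30 μM, n = 3; mean ± SEM.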

The test system of data set [2] is Mus musculus. The data set can be described thus: Antithrombotic activity in Swiss albino mouse assessed as protection against collagen-epinephrine induced pulmonary thromboembolism at 30 umol/kg, po after 1 hr. In kind it is functional. The essentials:
(§2)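 Male Swiss albino mice (18–22 g) dosed orally in 0.5% carboxymethyl cellulose 1, 2, 4, 6, 12 or 24 h before challenge. Collagen (150 μg/ml) plus adrenaline (50 μg/ml) injected into the tail vein. Dead or hind-limb-paralysed mice counted over 15 min and expressed as % protection. Ten mice per drug group, five for vehicle.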

Data set [3] can be described thus: Antiplatelet activity in human platelet rich plasma assessed as inhibition of collagen-induced platelet aggregation at 30 uM preincubated for 5 mins followed by collagen stimulation by turbidimetry. In kind it is functional. The essentials: as §1
For data set [4], the system named is Aorta. Nature of the data set: Inhibition of U46619-induced vasocontraction in Sprague-Dawley rat thoracic aoritc rings at 100 nM (reference value: 89.8 +/- 8.5%). In kind it is functional. Also noted: scale not given: the % may be the effect or the level left.
Data set [5] concerns Mus musculus. Nature of the data set: Antithrombotic activity in Swiss albino mouse assessed as protection against collagen-epinephrine induced pulmonary thromboembolism at 170 umol/kg, po measured upto 5 hrs. Format: functional. In a few lines:
as §2

For data set [6], the system named is Mus musculus. The data set can be described thus: Antithrombotic activity in ferric chloride-induced Swiss albino mouse arterial thrombosis model assessed as time to occlusion at 170 umol/kg, po. In kind it is functional, organism-based.
Data set [7] deals with Mus musculus. Nature of the data set: Toxicity in Swiss albino mouse assessed as bleeding time at 170 umol/kg, po administered as single dose measured up to 24 hrs (reference value: 3.5 +/- 0.3 mins). The settings on record: in vivo. In kind it is organism-based.

Activity calls are given as the source filed them. The rule behind the calls is not given here.

What is called inhibition is the change of the read-out against control, counted positive when it falls. `O=C([C@@H]1CCC(=O)N1Cc1ccc(Cl)cc1)N1CC2CC(CN(Cc3ccccc3)C2)C1`: the inhibition at 30 µM in data set [1] was 80%; in data set [3], 52%. Further, the Activity in data set [2] was determined as 30%.
In the case of `Cc1ccc(CN2C(=O)CC[C@H]2C(=O)N2CC3CC(CN(C(=O)c4ccccc4)C3)C2)cc1`, in data set [2], the Activity amounted to 40%. Also, the inhibition at 30 µM in data set [3] amounted to 20.5%.
On the same counts, the results for `CC(C)(C)OC(=O)N1CC2CC(C1)CN(C(=O)[C@@H]1CCC(=O)N1Cc1cccc3ccccc13)C2` are 30% and 11%.
As for `Cc1ccc(CN2C(=O)CC[C@H]2C(=O)N2CC3CC(CN(Cc4ccccc4)C3)C2)cc1`, in data set [2], the Activity was 25%. The inhibition at 30 µM in data set [3] was found to be 7%.
For `O=C(c1ccccc1)N1CC2CC(C1)CN(C(=O)[C@@H]1CCC(=O)N1Cc1ccccc1Br)C2` the same measures were 60% and 25.6%.
Regarding `Cc1ccc(CN2C(=O)CC[C@H]2C(=O)N2CC3CC(C2)CN(S(=O)(=O)c2ccc(C)cc2)C3)cc1`, the Activity in data set [2] is reported as 40%. Also, the inhibition at 30 µM in data set [3] came to 37.5%.
On to `O=C(O)CCC/C=C\C[C@@H]1[C@H](CNNC(=O)Nc2ccccc2)[C@H]2CC[C@@H]1O2`, for which the Activity in data set [4] was determined as 8.4%.
Consider `Cc1ccc(CN2C(=O)CC[C@H]2C(=O)N2CC3CC(CN(C(=O)OC(C)(C)C)C3)C2)cc1`, for which the Activity in data set [2] turned out to be 40%. Moreover, the inhibition at 30 µM in data set [3] was found to be 25%.
Take `CC(C)(C)OC(=O)N1CC2CC(C1)CN(C(=O)[C@@H]1CCC(=O)N1Cc1ccc(C#N)cc1)C2`: in data set [2], the Activity is reported as 55%. In addition, the inhibition at 30 µM in data set [3] was found to be 11%.
For `O=C([C@@H]1CCC(=O)N1Cc1ccccc1)N1CC2CC(CN(Cc3ccccc3)C2)C1` the same measures were 30% and 44%.
For `O=C([C@@H]1CCC(=O)N1Cc1ccc(Br)cc1)N1CC2CC(CN(Cc3ccccc3)C2)C1` the same measures were 40% and 57%.
Consider `O=C([C@@H]1CCC(=O)N1Cc1c(Cl)cccc1Cl)N1CC2CC(CN(Cc3ccccc3)C2)C1`, for which the inhibition at 30 µM in data set [1] stood at 85%; in data set [3] it was 68%. Further, in data set [2], the Activity was 40%.
`O=C([C@@H]1CCC(=O)N1S(=O)(=O)c1ccccc1)N1CC2CC(CN(Cc3ccccc3)C2)C1`: the Activity in data set [2] is reported as 30%. Also, in data set [3], the inhibition at 30 µM stood at 29%.
For `COc1ccc(CN2C(=O)CC[C@H]2C(=O)N2CC3CC(CN(C(=O)OC(C)(C)C)C3)C2)cc1` the same measures were 45% and 10%.
On the same counts, the results for `COc1ccc(CN2C(=O)CC[C@H]2C(=O)N2CC3CC(CN(Cc4ccccc4)C3)C2)cc1` are 30% and 10%.
On the same counts, the results for `CC(C)(C)OC(=O)N1CC2CC(C1)CN(C(=O)[C@@H]1CCC(=O)N1Cc1ccccc1)C2` are 40% and 6%.
In the case of `Cc1ccc(CN2C(=O)CC[C@H]2C(=O)N2CC3CC(CN(Cc4ccccc4Br)C3)C2)cc1`, the inhibition at 30 µM in data set [1] is 70%; in data set [3], 67%. In addition, in data set [2], the Activity was found to be 30%.
On to `CC(C)(C)OC(=O)N1CC2CC(C1)CN(C(=O)[C@@H]1CCC(=O)N1Cc1ccccc1Br)C2`, for which the Activity in data set [2] is recorded as 50%. The inhibition at 30 µM in data set [3] was 2%.
On the same counts, the results for `CC(C)(C)OC(=O)N1CC2CC(C1)CN(C(=O)[C@@H]1CCC(=O)N1Cc1ccc(Cl)cc1)C2` are 30% and 6%.
On the same counts, the results for `Cc1ccc(S(=O)(=O)N2CC3CC(CN(C(=O)[C@@H]4CCC(=O)N4Cc4ccccc4Br)C3)C2)cc1` are 55% and 16.8%.
As to `Cc1ccc(CN2C(=O)CC[C@H]2C(=O)N2CC3CC(CN(Cc4ccc(Br)cc4)C3)C2)cc1`, the figures for the inhibition at 30 µM in data set [1] and in data set [3] were 52% and 61%, respectively. Also, the Activity in data set [2] is recorded as 50%.
`CC(=O)Oc1ccccc1C(=O)O` [ASPIRIN]: the Activity in data set [5] is 40%. Moreover, the outcome in data set [6] was inactive. The Time in data set [7] worked out at 6.6 min.
For the molecule `CC(C)(C)OC(=O)N1CC2CC(C1)CN(C(=O)[C@@H]1CCC(=O)N1Cc1c(Cl)cccc1Cl)C2`, the Activity in data set [2] came out at 30%. For the same molecule, the inhibition at 30 µM in data set [3] worked out at 3%.
`Cc1ccc(CN2C(=O)CC[C@H]2C(=O)N2CC3CC(CN(Cc4ccc(Cl)cc4)C3)C2)cc1`: the values for the inhibition at 30 µM in data set [1] and in data set [3] were 81% and 67%, respectively. In addition, the Activity in data set [2] stood at 35%.
